Source: ChEMBL document CHEMBL4196081, “Synthesis and antimycobacterial activity of 1-(β-d-Ribofuranosyl)-4-coumarinyloxymethyl- / -coumarinyl-1,2,3-triazole” (Eur J Med Chem, 2018)
Converted amounts (≈) assume the structure as drawn. The source made the active and inactive calls. No cut-off for these calls is given here.

Assays:
[1] = Cytotoxicity against human THP1 cells assessed as cell viability at 150 ug/ml after 48 hrs by MTT assay relative to control; type: cell-based; settings: THP-1 cells, read-out: Activity
Procedure, shortened: (§1)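 THP-1 cells (human monocytic line) seeded at 10^4 per well and adhered with phorbol myristate acetate (20 ng/mL). Then given fresh RPMI with 10% foetal calf serum and 2 mM L-glutamine, plus compound by serial double dilution (4.68–150 µg/mL), with DMSO and no-DMSO controls. Incubated 24 or 48 h at 37 °C, 5% CO2. MTT added for 4 h, formazan dissolved in DMSO, A540 read, percentage survival calculated.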

[2] = tested on: Mycobacterium tuberculosis; test: Antimycobacterial activity against Mycobacterium tuberculosis H37Rv assessed as induction of cell wall disintegration at 0.05 uM after 30 mins by TEM analysis; type: functional, organism-based
[3] = Cytotoxicity against human THP1 cells assessed as cell viability at 75 ug/ml after 48 hrs by MTT assay relative to control; type: cell-based; settings: THP-1 cells, read-out: Activity; procedure, shortened: as §1
[4] = Cytotoxicity against human THP1 cells assessed as cell viability at 18.72 ug/ml after 48 hrs by MTT assay relative to control; type: cell-based; settings: THP-1 cells, read-out: Activity; procedure, shortened: as §1
[5] = Selectivity index, ratio of IC50 for cytotoxicity against human THP1 cells to MIC for Mycobacterium tuberculosis H37Rv; type: toxicity, cell-based; settings: THP-1 cells, read-out: Selectivity Index
Procedure, shortened: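 THP-1 cells, 10^4/well, adhered with PMA 20 ng/mL, in RPMI with 10 % FCS and 2 mM L-glutamine; exposed to 4.68–150 µg/mL for 24 and 48 h at 37 °C, 5 % CO2; MTT 4 h, formazan in DMSO, A540. Index = THP-1 IC50 divided by H37Rv MABA MIC.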

[6] = Cytotoxicity against human THP1 cells assessed as cell viability at 18.72 ug/ml after 24 hrs by MTT assay relative to control; type: cell-based; settings: THP-1 cells, read-out: Activity; procedure, shortened: as §1
[7] = tested on: Mycobacterium tuberculosis; test: Bactericidal activity against Mycobacterium tuberculosis H37Rv after 4 weeks by MABA; type: functional; settings: 672 h
[8] = tested on: Mycobacterium tuberculosis; test: Ratio of MBC to MIC for Mycobacterium tuberculosis H37Rv; type: functional
[9] = Cytotoxicity against human THP1 cells assessed as cell viability at 9.36 ug/ml after 24 hrs by MTT assay relative to control; type: cell-based; settings: THP-1 cells, read-out: Activity; procedure, shortened: as §1
[10] = tested on: Mycobacterium tuberculosis; test: Antimycobacterial activity against Mycobacterium tuberculosis H37Rv after 10 days by MABA; type: functional; settings: 240 h
Procedure, shortened: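 MABA in 7H9 medium: log-phase culture passed through 8 µm filter, density set by OD600 and McFarland standards, 1 × 10^6 cells per well with drug dilutions; aerobic incubation 37 °C 10 days, then 0.02 % resazurin, overnight 37 °C. MIC = lowest concentration preventing blue-to-pink change. Triplicate; medium+inoculum and medium-only controls.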

[11] = Cytotoxicity against human THP1 cells assessed as cell viability at 37.48 ug/ml after 24 hrs by MTT assay relative to control; type: cell-based; settings: THP-1 cells, read-out: Activity; procedure, shortened: as §1
[12] = Cytotoxicity against human THP1 cells assessed as cell viability at 37.48 ug/ml after 48 hrs by MTT assay relative to control; type: cell-based; settings: THP-1 cells, read-out: Activity; procedure, shortened: as §1
[13] = Cytotoxicity against human THP1 cells assessed as cell viability at 4.68 ug/ml after 24 hrs by MTT assay relative to control; type: cell-based; settings: THP-1 cells, read-out: Activity; procedure, shortened: as §1
[14] = Cytotoxicity against human THP1 cells assessed as cell viability at 4.68 ug/ml after 48 hrs by MTT assay relative to control; type: cell-based; settings: THP-1 cells, read-out: Activity; procedure, shortened: as §1
[15] = Cytotoxicity against human THP1 cells assessed as cell viability at 150 ug/ml after 24 hrs by MTT assay relative to control; type: cell-based; settings: THP-1 cells, read-out: Activity; procedure, shortened: as §1
[16] = Cytotoxicity against human THP1 cells assessed as cell viability at 9.36 ug/ml after 48 hrs by MTT assay relative to control; type: cell-based; settings: THP-1 cells, read-out: Activity; procedure, shortened: as §1
THP-1 = test: Cytotoxicity against human THP1 cells assessed as growth inhibition after 24 to 48 hrs by MTT assay; type: cell-based; procedure, shortened: as §1
[17] = tested on: Mycobacterium tuberculosis; test: Antimycobacterial activity against MDR Mycobacterium tuberculosis isolate 591 after 15 days by MABA; type: functional; settings: isolate 591, 360 h
Procedure, shortened: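 MABA in 7H9 medium on MDR clinical isolate 591: filtered single-cell suspension, 1 × 10^6 cells per well with drug dilutions, aerobic 37 °C; 0.02 % resazurin added on day 15, overnight 37 °C. MIC = lowest concentration preventing blue-to-pink change. Triplicate; medium+inoculum and medium-only controls.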

[18] = Cytotoxicity against human THP1 cells assessed as cell viability at 75 ug/ml after 24 hrs by MTT assay relative to control; type: cell-based; settings: THP-1 cells, read-out: Activity; procedure, shortened: as §1
DNA gyrase subunit B = DNA gyrase subunit B (Escherichia coli, UniProt P0AES6); test: Inhibition of Escherichia coli DNA gyrase-B using relaxed pUC19 DNA as substrate after 1 hr by bromophenol blue dye based agarose gel electrophoresis method
Procedure, shortened: (§2)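 E. coli DNA gyrase, 1 unit, with 0.3 µg relaxed pUC19 plasmid in 1X gyrase assay buffer. Compound added as 0.2 µL from 100 µM stock; ciprofloxacin positive control, DMSO solvent control. Incubated 37 °C for 1 h, stopped with 50% glycerol/0.25% bromophenol blue. Run on 1% agarose in 0.5X TBE pH 8.3, 16 h at 30 mA, ethidium bromide stained, UV visualised for supercoiling.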

[19] = tested on: Mycobacterium tuberculosis; test: Potency index, ratio of rifampicin MIC to compound MIC for antimycobacterial activity against MDR Mycobacterium tuberculosis isolate 591; type: functional
[20] = tested on: Mycobacterium tuberculosis; test: Potency index, ratio of streptomycin MIC to compound MIC for antimycobacterial activity against MDR Mycobacterium tuberculosis isolate 591; type: functional
[21] = tested on: Mycobacterium tuberculosis; test: Potency index, ratio of isoniazid MIC to compound MIC for antimycobacterial activity against MDR Mycobacterium tuberculosis isolate 591; type: functional
[22] = tested on: Mycobacterium tuberculosis; test: Potency index, ratio of ethambutol MIC to compound MIC for antimycobacterial activity against MDR Mycobacterium tuberculosis isolate 591; type: functional
[23] = molecular target: T1, Enoyl-[acyl-carrier-protein] reductase [NADH] (Mycobacterium tuberculosis) (UniProt P9WGR1); test: Inhibition of Mycobacterium tuberculosis H37Rv InhA expressed in Escherichia coli at 5 to 100 uM preincubated for 30 mins followed by crotonoyl-CoA substrate and NADH addition measured over 15 mins by spectrophotometric method
T1 sequence (whole entry): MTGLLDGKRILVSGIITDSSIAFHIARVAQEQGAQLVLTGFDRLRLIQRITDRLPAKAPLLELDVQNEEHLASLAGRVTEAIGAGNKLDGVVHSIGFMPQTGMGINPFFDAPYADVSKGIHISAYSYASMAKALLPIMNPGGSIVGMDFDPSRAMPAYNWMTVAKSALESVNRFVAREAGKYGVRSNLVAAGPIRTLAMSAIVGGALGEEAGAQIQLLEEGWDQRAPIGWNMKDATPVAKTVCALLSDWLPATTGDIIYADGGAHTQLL
Procedure, shortened: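 Purified recombinant InhA (Rv1484, cloned in E. coli), 2 µg, preincubated 30 min with compound at 5 µM final (DMSO ≤1 % v/v) in 100 mM sodium phosphate pH 7.5; started with 100 µM NADH and 100 µM crotonoyl-CoA; A340 followed 15 min at room temperature. Triplicate.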

[24] = tested on: Mycobacterium tuberculosis; test: Antimycobacterial activity against Mycobacterium tuberculosis H37Rv assessed as cells with vacuole formation at 1.38 uM after 30 mins by TEM analysis; type: functional, organism-based
[25] = tested on: Mycobacterium tuberculosis; test: Bactericidal activity against MDR Mycobacterium tuberculosis isolate 591 after 4 weeks by MABA; type: functional; settings: isolate 591, 672 h
[26] = tested on: Mycobacterium tuberculosis; test: Antimycobacterial activity against Mycobacterium tuberculosis H37Rv assessed as induction of cell wall disintegration at 1.38 uM after 30 mins by TEM analysis; type: functional, organism-based
[27] = molecular target: DNA gyrase subunit B (Escherichia coli) (UniProt P0AES6); test: Inhibition of Escherichia coli DNA gyrase-B at 0.66 to 100 uM using relaxed pUC19 DNA as substrate after 1 hr by bromophenol blue dye based agarose gel electrophoresis method; procedure, shortened: as §2
[28] = tested on: Mycobacterium tuberculosis; test: Ratio of MBC to MIC for MDR Mycobacterium tuberculosis isolate 591; type: functional
[29] = tested on: Mycobacterium tuberculosis; test: Antimycobacterial activity against Mycobacterium tuberculosis H37Rv assessed as induction of cell wall disintegration at 4.15 uM after 30 mins by TEM analysis; type: functional, organism-based
[30] = tested on: Mycobacterium tuberculosis; test: Antimycobacterial activity against Mycobacterium tuberculosis H37Rv assessed as cells with vacuole formation at 4.15 uM after 30 mins by TEM analysis; type: functional, organism-based

| Compound | viability at 48 h, 150 ug/ml [1] [%] | viability at 48 h, 75 ug/ml [3] [%] | viability at 48 h, 18.72 ug/ml [4] [%] | selectivity ratio [5] | viability at 24 h, 18.72 ug/ml [6] [%] | MBC [7] [µM] | Ratio [8] | viability at 24 h, 9.36 ug/ml [9] [%] | MIC [10] [µM] | viability at 24 h, 37.48 ug/ml [11] [%] | viability at 48 h, 37.48 ug/ml [12] [%] | viability at 24 h, 4.68 ug/ml [13] [%] | viability at 48 h, 4.68 ug/ml [14] [%] | viability at 24 h, 150 ug/ml [15] [%] | viability at 48 h, 9.36 ug/ml [16] [%] | IC50 (THP-1) [µM] | MIC [17] [µM] | viability at 24 h, 75 ug/ml [18] [%] | IC50 (DNA gyrase subunit B) [µM] | inhibition [23] | other results |
| --- | --- | --- | --- | --- | --- | --- | --- | --- | --- | --- | --- | --- | --- | --- | --- | --- | --- | --- | --- | --- | --- |
| NNC(=O)c1ccncc1 [ISONIAZID] | 40 | 41 | 67 | 2740 | 83 | 0.3 (≈ 0.0411 µg/mL) | 1.6 | 85 | 0.2 (≈ 0.0274 µg/mL) | 68 | 57 | 90 | 84 | 48 | 74 | 547 | 2190 (≈ 300 µg/mL) | 50 |  |  | Activity [2]: Active |
| Cc1cc(=O)oc2cc(OCc3cn([C@@H]4O[C@H](CO)[C@@H](O)[C@H]4O)nn3)ccc12 | 60 | 68 | 84 | 75.4 | 100 | 6.4 (≈ 2.49 µg/mL) | 1.25 | 100 | 5.1 (≈ 1.99 µg/mL) | 100 | 74 | 100 | 95 | 84 | 94 | > 385 | 10.3 (≈ 4.01 µg/mL) | 97 | 0.8 | Active | Ratio [19]: 7 - 420; Ratio [20]: 7 - 420; Ratio [21]: 7 - 420; Ratio [22]: 7 - 420; Activity [24]: Active; MBC [25]: 11.5 µM (≈ 4.48 µg/mL); Activity [26]: Active; inhibition [27]: Active; Ratio [28]: 1.13 |
| Cc1cc(=O)oc2cc(-c3cn([C@@H]4O[C@H](CO)[C@@H](O)[C@H]4O)nn3)ccc12 | 60 | 64 | 87 | 25 | 99 | 16.7 (≈ 6 µg/mL) | 1 | 100 | 16.6 (≈ 5.97 µg/mL) | 99 | 77 | 100 | 96 | 84 | 90 | > 417 | 22.2 (≈ 7.98 µg/mL) | 96 | 3.2 | Active | Activity [29]: Active; Activity [30]: Active; MBC [25]: 22.2 µM (≈ 7.98 µg/mL); inhibition [27]: Active; Ratio [28]: 1 |
